Experimental data reported in ChEMBL document CHEMBL1944546, “Structure-activity relationships of novel alkylides: 3-O-arylalkyl clarithromycin derivatives with improved antibacterial activities” (2012).
Converted amounts (≈) assume the structure as drawn.

What was measured:
Streptococcus pneumoniae [1] = assay: Antibacterial activity against penicillin-susceptible, constitutive MLS-resistant Streptococcus pneumoniae PU 27 by broth microdilution method; assay type: functional
Procedure, shortened: (§1)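 MIC by broth microdilution following CLSI (2010) recommendations, using clinical isolates identified by 16S rDNA sequencing and labelled by genotype and phenotype. S. aureus ATCC 29213 and S. pneumoniae ATCC 49619 were run as control strains, and azithromycin, clarithromycin and 3-OH-clarithromycin were tested as reference agents.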

Streptococcus pneumoniae [2] = assay: Antibacterial activity against efflux,penicillin-susceptible Streptococcus pneumoniae PU 09 by broth microdilution method; assay type: functional
Procedure, shortened: (§2)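 MIC read by broth microdilution following CLSI (2010) guidance. The clinical isolates were identified by 16S rDNA sequencing and labelled by genotype and phenotype. S. aureus ATCC 29213 and S. pneumoniae ATCC 49619 were the control strains. Azithromycin, clarithromycin and 3-OH-clarithromycin were run as reference compounds.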

Staphylococcus aureus [3] = assay: Antibacterial activity against erythromycin-susceptible Staphylococcus aureus ATCC 29213 by broth microdilution method; assay type: functional; procedure, shortened: as §2
[4] = tested on: Staphylococcus haemolyticus; assay: Antibacterial activity against methicillin-resistant, coagulase-negative, constitutive MLS-resistant Staphylococcus haemolyticus PU 19 by broth microdilution method; assay type: functional; procedure, shortened: as §1
Streptococcus pneumoniae [5] = assay: Antibacterial activity against erythromycin-susceptible Streptococcus pneumoniae ATCC 49619 by broth microdilution method; assay type: functional; procedure, shortened: as §2
Streptococcus pneumoniae [6] = assay: Antibacterial activity against penicillin-, constitutive MLS-resistant Streptococcus pneumoniae PU 11 by broth microdilution method; assay type: functional; procedure, shortened: as §1
Staphylococcus aureus [7] = assay: Antibacterial activity against methicillin-, inducible MLS-resistant Staphylococcus aureus PU 32 by broth microdilution method
Staphylococcus aureus [8] = assay: Antibacterial activity against methicillin-susceptible, inducible MLS-resistant Staphylococcus aureus PU 64 by broth microdilution method; assay type: functional; procedure, shortened: as §1
[9] = tested on: Staphylococcus epidermidis; assay: Antibacterial activity against methicillin-susceptible, inducible MLS-resistant Staphylococcus epidermidis E1 by broth microdilution method; assay type: functional; procedure, shortened: as §1
[10] = tested on: Staphylococcus epidermidis; assay: Antibacterial activity against methicillin-resistant, constitutive MLS-resistant Staphylococcus epidermidis E2 by broth microdilution method; assay type: functional; procedure, shortened: as §1
[11] = tested on: Streptococcus dysgalactiae; assay: Antibacterial activity against efflux, erythromycin-resistant Streptococcus dysgalactiae A 1 by broth microdilution method; assay type: functional; procedure, shortened: as §1
Staphylococcus hominis = assay: Antibacterial activity against methicillin-resistant, coagulase-negative, inducible MLS-resistant Staphylococcus hominis E3 by broth microdilution method; assay type: functional; procedure, shortened: as §1
Staphylococcus aureus [12] = assay: Antibacterial activity against methicillin-, constitutive MLS-resistant […] by broth microdilution method; assay type: functional; procedure, shortened: as §1
Streptococcus pyogenes [13] = assay: Antibacterial activity against constitutive MLS-resistant Streptococcus pyogenes A 2 by broth microdilution method; assay type: functional; procedure, shortened: as §1
Streptococcus pyogenes [14] = assay: Antibacterial activity against erythromycin-susceptible Streptococcus pyogenes A 3 by broth microdilution method; assay type: functional; procedure, shortened: as §2

Structure (SMILES)	MIC (Streptococcus pneumoniae [1])	MIC (Streptococcus pneumoniae [2])	MIC (Staphylococcus aureus [3])	MIC [4]	MIC (Streptococcus pneumoniae [5])	MIC (Streptococcus pneumoniae [6])	MIC (Staphylococcus aureus [7])	MIC (Staphylococcus aureus [8])	MIC [9]	MIC [10]	MIC [11]	MIC (Staphylococcus hominis)	MIC (Staphylococcus aureus [12])	MIC (Streptococcus pyogenes [13])	MIC (Streptococcus pyogenes [14])
C=CCO[C@H]1[C@H](C)[C@@H](O[C@@H]2O[C@H](C)C[C@H](N(C)C)[C@H]2O)[C@](C)(OC)C[C@@H](C)/C(=N\O)[C@H](C)[C@@H](O)[C@](C)(O)[C@@H](CC)OC(=O)[C@@H]1C	128 µg/mL (≈ 198 µM)	32 µg/mL (≈ 49.6 µM)	256 µg/mL (≈ 397 µM)	> 256 µg/mL	16 µg/mL (≈ 24.8 µM)	> 256 µg/mL	128 µg/mL (≈ 198 µM)	–	–	–	–	–	–	–	–
CC[C@H]1OC(=O)[C@H](C)[C@@H](OCC#Cc2cncnc2)[C@H](C)[C@@H](O[C@@H]2O[C@H](C)C[C@H](N(C)C)[C@H]2O)[C@](C)(OC)C[C@@H](C)/C(=N\O)[C@H](C)[C@@H](O)[C@]1(C)O	> 256 µg/mL	> 256 µg/mL	> 256 µg/mL	> 256 µg/mL	> 256 µg/mL	> 256 µg/mL	> 256 µg/mL	> 256 µg/mL	> 256 µg/mL	> 256 µg/mL	> 256 µg/mL	> 256 µg/mL	> 256 µg/mL	> 256 µg/mL	> 256 µg/mL
CC[C@H]1OC(=O)[C@H](C)[C@@H](OCCCc2cccnc2)[C@H](C)[C@@H](O[C@@H]2O[C@H](C)C[C@H](N(C)C)[C@H]2O)[C@](C)(OC)C[C@@H](C)/C(=N\OCc2ccccc2Cl)[C@H](C)[C@H]2OC(=O)O[C@@]21C	32 µg/mL (≈ 36.6 µM)	16 µg/mL (≈ 18.3 µM)	> 256 µg/mL	> 256 µg/mL	8 µg/mL (≈ 9.15 µM)	64 µg/mL (≈ 73.2 µM)	> 256 µg/mL	> 256 µg/mL	> 256 µg/mL	> 256 µg/mL	16 µg/mL (≈ 18.3 µM)	> 256 µg/mL	> 256 µg/mL	32 µg/mL (≈ 36.6 µM)	8 µg/mL (≈ 9.15 µM)
CC[C@H]1OC(=O)[C@H](C)[C@@H](O/C=C\Cc2cncnc2)[C@H](C)[C@@H](O[C@@H]2O[C@H](C)C[C@H](N(C)C)[C@H]2O)[C@](C)(OC)C[C@@H](C)/C(=N\OCc2ccccc2)[C@H](C)[C@@H](O)[C@]1(C)O	32 µg/mL (≈ 39.4 µM)	2 µg/mL (≈ 2.46 µM)	32 µg/mL (≈ 39.4 µM)	> 256 µg/mL	2 µg/mL (≈ 2.46 µM)	64 µg/mL (≈ 78.7 µM)	4 µg/mL (≈ 4.92 µM)	–	–	–	–	–	–	–	–
CC[C@H]1OC(=O)[C@H](C)[C@@H](OC/C=C/c2cncnc2)[C@H](C)[C@@H](O[C@@H]2O[C@H](C)C[C@H](N(C)C)[C@H]2O)[C@](C)(OC)C[C@@H](C)/C(=N\OCc2ccccc2)[C@H](C)[C@H]2OC(=O)O[C@@]21C	64 µg/mL (≈ 76.3 µM)	4 µg/mL (≈ 4.77 µM)	32 µg/mL (≈ 38.1 µM)	> 256 µg/mL	2 µg/mL (≈ 2.38 µM)	64 µg/mL (≈ 76.3 µM)	32 µg/mL (≈ 38.1 µM)	–	–	–	–	–	–	–	–
CC[C@H]1OC(=O)[C@H](C)[C@@H](OC/C=C/c2ccc(-n3ccnc3)cc2)[C@H](C)[C@@H](O[C@@H]2O[C@H](C)C[C@H](N(C)C)[C@H]2O)[C@](C)(OC)C[C@@H](C)/C(=N\OCc2ccccc2Cl)[C@H](C)[C@H]2OC(=O)O[C@@]21C	32 µg/mL (≈ 34.1 µM)	16 µg/mL (≈ 17.1 µM)	32 µg/mL (≈ 34.1 µM)	32 µg/mL (≈ 34.1 µM)	16 µg/mL (≈ 17.1 µM)	32 µg/mL (≈ 34.1 µM)	32 µg/mL (≈ 34.1 µM)	–	–	–	–	–	–	–	–
CC[C@H]1OC(=O)[C@H](C)[C@@H](OC/C=C/c2cncnc2)[C@H](C)[C@@H](O[C@@H]2O[C@H](C)C[C@H](N(C)C)[C@H]2O)[C@](C)(OC)C[C@@H](C)/C(=N\OCc2ccccc2Cl)[C@H](C)[C@H]2OC(=O)O[C@@]21C	–	–	64 µg/mL (≈ 73.3 µM)	64 µg/mL (≈ 73.3 µM)	4 µg/mL (≈ 4.58 µM)	32 µg/mL (≈ 36.6 µM)	64 µg/mL (≈ 73.3 µM)	–	–	–	–	–	–	–	–
CC[C@H]1OC(=O)[C@H](C)[C@@H](O/C=C\Cc2cncnc2)[C@H](C)[C@@H](O[C@@H]2O[C@H](C)C[C@H](N(C)C)[C@H]2O)[C@](C)(OC)C[C@@H](C)/C(=N\O)[C@H](C)[C@@H](O)[C@]1(C)O	16 µg/mL (≈ 22.1 µM)	0.25 µg/mL (≈ 0.346 µM)	0.064 µg/mL (≈ 0.0885 µM)	> 256 µg/mL	0.064 µg/mL (≈ 0.0885 µM)	128 µg/mL (≈ 177 µM)	0.064 µg/mL (≈ 0.0885 µM)	–	–	–	–	–	–	–	–
CC[C@H]1OC(=O)[C@H](C)[C@@H](O/C=C\Cc2cncnc2)[C@H](C)[C@@H](O[C@@H]2O[C@H](C)C[C@H](N(C)C)[C@H]2O)[C@](C)(OC)C[C@@H](C)/C(=N\OCc2ccccc2)[C@H](C)[C@H]2OC(=O)O[C@@]21C	16 µg/mL (≈ 19.1 µM)	1 µg/mL (≈ 1.19 µM)	2 µg/mL (≈ 2.38 µM)	64 µg/mL (≈ 76.3 µM)	0.25 µg/mL (≈ 0.298 µM)	32 µg/mL (≈ 38.1 µM)	1 µg/mL (≈ 1.19 µM)	–	–	–	–	–	–	–	–
CC[C@H]1OC(=O)[C@H](C)[C@@H](O/C=C\Cc2cncnc2)[C@H](C)[C@@H](O[C@@H]2O[C@H](C)C[C@H](N(C)C)[C@H]2O)[C@](C)(OC)C[C@@H](C)/C(=N\OCc2ccccc2Cl)[C@H](C)[C@H]2OC(=O)O[C@@]21C	–	–	8 µg/mL (≈ 9.16 µM)	64 µg/mL (≈ 73.3 µM)	0.25 µg/mL (≈ 0.286 µM)	32 µg/mL (≈ 36.6 µM)	32 µg/mL (≈ 36.6 µM)	–	–	–	–	–	–	–	–
